# PAFAH1B3 FP inh: PAFAH1B3 enzyme inhibitors, primary screen, biochemical, fluorescence polarization, human; Platelet-activating factor acetylhydrolase IB subunit alpha1 (Homo sapiens), Q15102; recombinant PAFAH1B3, FP-rhodamine probe; inhibition, % at 3.39 µM; 340,000 compounds, 0.28% hits; AID 492972, 2010;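 active = inhibition above the screen-wide average of all tested compounds plus 3 SD, cut at about 25% in these data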;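 note: 0% = enzyme with DMSO only and 100% = wells lacking PAFAH1B3 protein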
# Target sequence (Q15102 whole entry, looked up): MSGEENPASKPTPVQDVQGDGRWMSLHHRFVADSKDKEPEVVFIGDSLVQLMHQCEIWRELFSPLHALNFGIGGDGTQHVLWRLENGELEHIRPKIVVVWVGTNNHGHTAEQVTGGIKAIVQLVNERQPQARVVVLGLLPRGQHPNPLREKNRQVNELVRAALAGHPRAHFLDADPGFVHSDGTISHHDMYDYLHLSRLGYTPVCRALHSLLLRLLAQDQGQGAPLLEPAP
# NR3A LBD binder: binders of NR3A ligand-binding domain, primary screen, biophysical, differential scanning fluorimetry, uHTS; NR3A LBD differential scanning fluorimetry, Tm shift; 0% = protein alone, 100% = glycine-bound protein; Tm shift relative to glycine control, % at 25 µM; 340,000 compounds, 2.5% hits; AID 1259313, 2017;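 active = melting temperature shift of at least 10% of the positive control shift, at one fixed dose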
# PAFAH1B2 inh: PAFAH1B2 enzyme inhibitors, primary screen, biochemical, fluorescence polarization, human. Platelet-activating factor acetylhydrolase IB subunit alpha2 (Homo sapiens), P68402. recombinant PAFAH1B2, FP-rhodamine activity probe. inhibition, % at 3.39 µM. 340,000 compounds, 1.2% hits. AID 492953, 2010;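 active = inhibition above the mean of all tested compounds plus 3 SD, cut at about 24% in these data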;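 note: 0% = enzyme with DMSO and 100% = wells lacking PAFAH1B2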
# Target sequence (P68402 whole entry, looked up): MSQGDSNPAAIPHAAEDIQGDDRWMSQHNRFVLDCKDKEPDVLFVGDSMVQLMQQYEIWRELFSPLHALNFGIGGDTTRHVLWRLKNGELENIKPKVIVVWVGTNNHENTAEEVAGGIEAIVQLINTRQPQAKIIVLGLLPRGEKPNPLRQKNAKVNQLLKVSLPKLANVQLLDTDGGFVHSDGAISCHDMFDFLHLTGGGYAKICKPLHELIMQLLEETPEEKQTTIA
# PAFAH2 FP inh: PAFAH2 enzyme inhibitors, primary screen, biochemical, fluorescence polarization, human; recombinant PAFAH2, FP-rhodamine activity probe; inhibition, % at 3.39 µM; 340,000 compounds, 0.99% hits; AID 492956, 2010;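 active = inhibition above the mean over all tested compounds plus 3 SD, cut at about 30% in these data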;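 note: inhibitors block probe labeling of enzyme so polarization drops; 0% = enzyme with DMSO and 100% = wells lacking PAFAH2 protein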
# UCH37 DUB inh: inhibitors of human UCH37 deubiquitinase, primary screen, biochemical, Ub-AMC cleavage, fluorescence | Ubiquitin carboxyl-terminal hydrolase isozyme L5 (Homo sapiens), Q9Y5K5 | inhibition, % (concentration not given with the values) | purified proteasome/UCH37 | 330,000 compounds, 0.33% hits;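 active = mean inhibition over replicate wells above about 20%, limit read from the data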;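 note: 0% = compound-free wells with enzyme and 100% = wells lacking proteasome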
#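 Material: human UCH37 enzyme supplied as purified proteasome complex. Measure: % inhibition of Ub-AMC cleavage fluorescence. Medium: pH 7.4 Tris-HCl (50 mM) with ovalbumin, ATP-MgCl2, DTT. Times: 30 min preincubation with enzyme, 25 min cleavage at room temperature. Detection: AMC fluorescence intensity at 355/460 nm.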
# pPAFAH FP inh: pPAFAH enzyme inhibitors, primary screen, biochemical, fluorescence polarization, human; Platelet-activating factor acetylhydrolase (Homo sapiens), Q13093; recombinant pPAFAH, FP-rhodamine probe fluorescence polarization; inhibition, % at 3.39 µM; 330,000 compounds, 1.5% hits; AID 463082, 2010;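 active = inhibition above the mean inhibition across the screen plus 3 SD, cut at about 25% in these data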;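 note: inhibitors block binding of the rhodamine activity-based probe so polarization drops; 0% = enzyme with DMSO and 100% = wells lacking pPAFAH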
# * = called active by the depositor; x = not tested or not shown. Hits are enriched below; roughly 4.8% of the tested compounds scored in any of these assays.
SMILES,PAFAH1B3 FP inh,NR3A LBD binder,PAFAH1B2 inh,PAFAH2 FP inh,UCH37 DUB inh,pPAFAH FP inh
CC(=NO)C(=O)NCc1ccccn1,x,x,x,x,-0.2,x
Cc1ccc(SCCC(=O)NN=Cc2cccnc2)cc1,x,x,x,x,0.3,x
COC(=O)CSc1nnc(SCc2ccc(Cl)cc2)s1,3.0,-3.1,30.8*,5.6,2.5,6.5
Cc1nn(-c2ccccc2)c(Cl)c1C=NNc1nnc(C)c(=O)[nH]1,x,x,x,x,4.5,x
COc1ccc(C=NNS(=O)(=O)c2ccc(C)cc2)cc1OC(=O)c1ccc(C)cc1,x,x,x,x,4.9,x
CCCCOc1ccc(CNC(=O)NS(=O)(=O)c2ccc(OCC)cc2)cc1,-1.4,2.1,9.6,-7.6,1.3,3.8
O=[N+]([O-])c1cccc(/C=C/c2nc(C=Nc3ccccc3)c(O)o2)c1,4.5,11.4*,3.7,15.4,8.4,-1.6
O=C(O)c1ccc(CNC(=O)C23CC4CC(CC(C4)C2)C3)cc1,8.5,0.5,29.0*,-8.1,3.7,2.0
CC(C)c1c(C(=O)NN=Cc2ccc(-c3ccccc3)cc2)nnn1-c1nonc1N,x,x,x,x,-0.9,x
Cc1onc(-c2ccccc2Cl)c1C(=O)Nc1ccc(S(=O)(=O)Nc2nccs2)cc1,-3.4,-2.3,-1.1,-1.3,30.0*,0.8
CCN(CCNc1ccc(Cl)cc1[N+](=O)[O-])C(=O)c1cc([N+](=O)[O-])c(N(C)C)cc1OC,0.2,15.7*,5.7,1.3,9.7,2.1
COc1ccccc1CNC(=O)c1n[nH]c2ccccc12,-1.0,2.5,-0.5,2.1,2.8,27.8*
O=C(NN=Cc1ccco1)c1cc(C2CC2)nc2ccccc12,x,x,x,x,0.5,x
Cc1[nH]c2ccccc2c1C=NNC(=S)NCc1ccccc1,x,x,x,x,-1.1,x
CN(Cc1c(C(=O)N/N=C/c2ccccc2)nnn1-c1nonc1N)c1ccccc1,7.0,19.5*,8.3,5.9,x,-0.2
O=C(NN=Cc1coc2ccccc2c1=O)c1cc(O)cc(O)c1,x,x,x,x,-22.5,x
Cc1cc(-c2ccc(N=Nc3c(S(=O)(=O)O)cc4cc(S(=O)(=O)O)cc(N)c4c3O)c(C)c2)ccc1N=Nc1c(S(=O)(=O)O)cc2cc(S(=O)(=O)O)cc(N)c2c1O,x,x,x,x,x,53.3*
O=C(CSc1nnc(CCCN2C(=O)c3cccc4cccc(c34)C2=O)n1-c1ccccc1)NCCCO,10.9,13.1*,0.3,0.3,-6.4,1.2
O=C(OCc1c(Cl)cccc1Cl)c1cccnc1,1.9,-0.6,0.7,6.7,0.5,33.1*
COCCN1Cc2cc3cc(C)ccc3nc2SC1=Nc1ccc(OC)cc1,5.3,-2.4,5.7,3.1,2.6,17.2
O=S(=O)(Nc1cc2nc3ccccc3nc2n1Cc1ccccc1)c1ccc(Cl)cc1,62.6*,11.9*,46.8*,66.4*,-69.4,14.2
O=C(O)c1ccccc1-c1ccccc1C(=O)NCc1cccc(C(F)(F)F)c1,-2.8,3.3,28.8*,-4.3,x,-3.2
COc1ccc(C=NNC(=S)Nc2ccccc2)cc1COc1ccc(Br)cc1,x,x,x,x,10.1,x
Cc1cc(C)cc(N=Cc2[nH]c3ccc(Br)c(Cl)c3c2O)c1,-16.5,17.7*,-6.1,-14.5,10.5,-2.4
COc1cc(/C=C/C(=O)OCC(=O)NC(=O)NCc2ccco2)ccc1OC(F)F,8.4,3.0,2.2,3.1,-4.8,6.0
COc1ccc(NC(=O)CSc2ncn(-c3ccccc3)n2)cc1Cl,5.6,27.7*,1.3,-2.4,4.2,1.6
O=[N+]([O-])c1ccc(N/N=C/c2sc(N3CCOCC3)nc2-c2ccccc2)c(S(=O)(=O)Nc2ccc(Cl)cc2)c1,-0.7,21.2*,-8.6,2.8,x,x
COc1ccc(CNC(=O)COC(=O)c2ccc(C(=O)c3ccccc3)cc2)cc1,12.8,-1.9,5.3,-0.8,3.1,31.2*
Cc1nn(C(C)C(=O)NN=Cc2ccc(N(C)C)cc2)c(C)c1[N+](=O)[O-] (centres undefined),x,x,x,x,8.7,x

# Screening results from PubChem.
